pIC50: −log10 of the molar value.
These compounds were tested against Integrin alpha-IIb/beta-3 (Homo sapiens, UniProt P08514+P05106) (assay: Inhibition of aggregation of human gel-purified platelets (GPIIbIIIa GPP)).
Method in brief: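 Human platelets from healthy-volunteer platelet-rich plasma were gel-purified on sepharose and used at 2×10^8 platelets/mL with 1 mM CaCl2 and 1 mg/mL fibrinogen. Aggregation was measured with or without compound at several concentrations and IC50 calculated. Values are single determinations.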

Integrin alpha-IIb/beta-3, sequence (P05106 27-788 limits assumed): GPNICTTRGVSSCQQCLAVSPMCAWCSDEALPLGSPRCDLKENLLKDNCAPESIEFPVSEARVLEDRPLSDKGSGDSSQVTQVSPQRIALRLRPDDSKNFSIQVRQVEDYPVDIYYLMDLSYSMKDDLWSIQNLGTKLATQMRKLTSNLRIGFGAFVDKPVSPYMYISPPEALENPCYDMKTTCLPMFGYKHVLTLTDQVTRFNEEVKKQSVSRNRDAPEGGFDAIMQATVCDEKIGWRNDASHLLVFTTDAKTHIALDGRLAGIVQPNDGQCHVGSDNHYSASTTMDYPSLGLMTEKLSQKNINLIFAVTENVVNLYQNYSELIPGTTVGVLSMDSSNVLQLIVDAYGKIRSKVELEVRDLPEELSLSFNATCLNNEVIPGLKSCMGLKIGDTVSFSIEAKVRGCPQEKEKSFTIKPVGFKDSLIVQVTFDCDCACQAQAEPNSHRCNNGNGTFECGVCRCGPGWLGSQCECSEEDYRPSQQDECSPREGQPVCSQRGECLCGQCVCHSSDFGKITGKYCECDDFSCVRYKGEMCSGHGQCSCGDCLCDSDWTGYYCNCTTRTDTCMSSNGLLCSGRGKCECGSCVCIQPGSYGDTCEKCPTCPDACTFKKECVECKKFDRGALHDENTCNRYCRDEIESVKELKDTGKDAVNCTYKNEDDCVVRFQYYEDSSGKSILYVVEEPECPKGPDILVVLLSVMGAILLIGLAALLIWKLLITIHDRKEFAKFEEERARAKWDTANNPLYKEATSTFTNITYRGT
Integrin alpha-IIb/beta-3, sequence (P08514 32-887 limits assumed): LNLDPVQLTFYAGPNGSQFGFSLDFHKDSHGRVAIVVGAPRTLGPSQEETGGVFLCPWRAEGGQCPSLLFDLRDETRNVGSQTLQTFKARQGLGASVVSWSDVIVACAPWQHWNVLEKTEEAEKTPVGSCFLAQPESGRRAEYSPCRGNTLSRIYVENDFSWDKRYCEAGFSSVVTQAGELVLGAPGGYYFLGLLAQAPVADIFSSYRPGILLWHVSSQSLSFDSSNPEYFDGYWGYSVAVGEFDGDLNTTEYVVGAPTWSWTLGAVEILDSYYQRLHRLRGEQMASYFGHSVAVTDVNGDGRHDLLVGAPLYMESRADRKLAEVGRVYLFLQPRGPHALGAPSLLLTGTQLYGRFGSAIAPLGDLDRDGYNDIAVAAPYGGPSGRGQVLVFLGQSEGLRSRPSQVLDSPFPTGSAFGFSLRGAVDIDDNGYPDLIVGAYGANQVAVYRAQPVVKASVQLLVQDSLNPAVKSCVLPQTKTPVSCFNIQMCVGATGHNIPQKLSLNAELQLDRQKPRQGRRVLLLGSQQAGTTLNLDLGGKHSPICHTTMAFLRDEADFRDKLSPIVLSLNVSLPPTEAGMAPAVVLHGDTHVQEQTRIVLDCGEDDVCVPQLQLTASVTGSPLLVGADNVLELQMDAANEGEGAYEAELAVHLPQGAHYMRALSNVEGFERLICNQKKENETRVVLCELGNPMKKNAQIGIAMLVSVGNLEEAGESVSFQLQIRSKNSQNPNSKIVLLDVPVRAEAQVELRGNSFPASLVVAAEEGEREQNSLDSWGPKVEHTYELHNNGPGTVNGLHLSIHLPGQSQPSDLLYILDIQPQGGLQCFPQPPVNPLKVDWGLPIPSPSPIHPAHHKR
Integrin alpha-IIb/beta-3, sequence (P08514 891-1039 limits assumed): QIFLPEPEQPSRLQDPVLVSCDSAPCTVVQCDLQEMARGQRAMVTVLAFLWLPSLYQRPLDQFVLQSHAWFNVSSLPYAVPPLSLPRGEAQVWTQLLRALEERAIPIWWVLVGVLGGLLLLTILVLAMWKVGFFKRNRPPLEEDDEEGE

Row | Structure (SMILES) | pIC50
1 | CC(C)COC(=O)N[C@@H](CNC(=O)c1ccc2c(cnn2CCCNc2ccccn2)c1)C(=O)O [2-Isobutoxycarbonylamino-3-({1-[3-(pyridin-2-ylamino)-propyl]-1H-indazole-5-carbonyl}-amino)-propionic acid] | 4.60
2 | Cc1cc(C)c(S(=O)(=O)N[C@H](CNC(=O)c2ccc3c(cnn3CCCNc3ncc[nH]3)c2)C(=O)O)c(C)c1 | 5.30
3 | O=C(N[C@@H](CNC(=O)c1ccc2c(cnn2CCCNc2ccccn2)c1)C(=O)O)OCc1ccccc1 [2-Benzyloxycarbonylamino-3-({1-[3-(pyridin-2-ylamino)-propyl]-1H-indazole-5-carbonyl}-amino)-propionic acid] | < 5.00
4 | O=C(NC[C@H](NS(=O)(=O)c1ccc(Cl)c(Cl)c1)C(=O)O)c1ccc2c(cnn2CCCNc2ncc[nH]2)c1 [2-(3,4-Dichloro-benzenesulfonylamino)-3-({1-[3-(1H-imidazol-2-ylamino)-propyl]-1H-indazole-5-carbonyl}-amino)-propionic acid] | 6.10
5 | Cc1cc(C)c(S(=O)(=O)N[C@@H](CNC(=O)c2ccc3c(cnn3CCCNC3=NCCN3)c2)C(=O)O)c(C)c1 [3-({1-[3-(4,5-Dihydro-1H-imidazol-2-ylamino)-propyl]-1H-indazole-5-carbonyl}-amino)-2-(2,4,6-trimethyl-benzenesulfonylamino)-propionic acid] | 7.24
6 | Cc1cc(C)c(NS(=O)(=O)N[C@@H](CNC(=O)c2ccc3c(cnn3CCCNc3ccccn3)c2)C(=O)O)c(C)c1 [3-[1-[3-(N-Pyridin-2ylamino)propyl]indazol-5-ylcarbonylamino]-2(S)-(2,4,6-trimethylphenylaminosulfonylamino) propionic acid] | 4.44
7 | O=C(NC[C@H](NS(=O)(=O)c1ccccc1)C(=O)O)c1ccc2c(cnn2CCCNc2ccccn2)c1 [2-Benzenesulfonylamino-3-({1-[3-(pyridin-2-ylamino)-propyl]-1H-indazole-5-carbonyl}-amino)-propionic acid] | 6.54
8 | Cc1cc(C)c(S(=O)(=O)N[C@@H](CC(=O)Nc2ccc3c(cnn3CCCNc3ccccn3)c2)C(=O)O)c(C)c1 [N-{1-[3-(Pyridin-2-ylamino)-propyl]-1H-indazol-5-yl}-2-(2,4,6-trimethyl-benzenesulfonylamino)-succinamic acid] | 4.39
9 | O=C(NC[C@H](NS(=O)(=O)NCc1ccccc1)C(=O)O)c1ccc2c(cnn2CCCNc2ccccn2)c1 [3-[1-[3-(N-Pyridin-2ylamino)propyl]indazol-5-ylcarbonylamino]-2(S)-(phenylmethylaminosulfonylamino) propionic acid] | 5.09
10 | CCCCS(=O)(=O)N[C@@H](CNC(=O)c1ccc2c(cnn2CCCNc2ccccn2)c1)C(=O)O [2-(Butane-1-sulfonylamino)-3-({1-[3-(pyridin-2-ylamino)-propyl]-1H-indazole-5-carbonyl}-amino)-propionic acid] | 5.05
11 | O=C(N[C@@H](CNC(=O)c1ccc2c(cnn2CCCNc2ncc[nH]2)c1)C(=O)O)OCc1ccccc1 [2-Benzyloxycarbonylamino-3-({1-[3-(1H-imidazol-2-ylamino)-propyl]-1H-indazole-5-carbonyl}-amino)-propionic acid] | 6.00
12 | Cc1cc(C)c(S(=O)(=O)N[C@@H](CNC(=O)c2ccc3c(cnn3CCCNc3ccccn3)c2)C(=O)O)c(C)c1 [3-({1-[3-(Pyridin-2-ylamino)-propyl]-1H-indazole-5-carbonyl}-amino)-2-(2,4,6-trimethyl-benzenesulfonylamino)-propionic acid] | 6.66
13 | Cc1cc(C)c(S(=O)(=O)N[C@@H](CNC(=O)c2ccc3c(cnn3CCC(=O)Nc3ncc[nH]3)c2)C(=O)O)c(C)c1 [3-({1-[2-(1H-Imidazol-2-ylcarbamoyl)-ethyl]-1H-indazole-5-carbonyl}-amino)-2-(2,4,6-trimethyl-benzenesulfonylamino)-propionic acid] | 5.40
14 | O=C(NC[C@H](NS(=O)(=O)c1ccc(C(F)(F)F)cc1)C(=O)O)c1ccc2c(cnn2CCCNc2ncc[nH]2)c1 [3-({1-[3-(1H-Imidazol-2-ylamino)-propyl]-1H-indazole-5-carbonyl}-amino)-2-(4-trifluoromethyl-benzenesulfonylamino)-propionic acid] | 5.36
15 | Cc1cc(C)c(S(=O)(=O)N[C@@H](CNC(=O)c2ccc3c(cnn3CCCNC3=NCCCN3)c2)C(=O)O)c(C)c1 [3-({1-[3-(1,4,5,6-Tetrahydro-pyrimidin-2-ylamino)-propyl]-1H-indazole-5-carbonyl}-amino)-2-(2,4,6-trimethyl-benzenesulfonylamino)-propionic acid] | 7.18
16 | Cc1cc(C)c(S(=O)(=O)N[C@@H](CNC(=O)c2ccc3c(cnn3CCCNc3ncc[nH]3)c2)C(=O)O)c(C)c1 [3-({1-[3-(1H-Imidazol-2-ylamino)-propyl]-1H-indazole-5-carbonyl}-amino)-2-(2,4,6-trimethyl-benzenesulfonylamino)-propionic acid] | 7.68
17 | O=C(NC[C@H](NS(=O)(=O)Nc1ccccc1)C(=O)O)c1ccc2c(cnn2CCCNc2ccccn2)c1 [3-[1-[3-(N-Pyridin-2ylamino)propyl]indazol-5-ylcarbonylamino]-2(S)-(phenylaminosulfonylamino) propionic acid] | 5.11

The remaining lines, values ahead:

Row | pIC50 | Structure (SMILES)
18 | 6.89 | O=C(NC[C@H](NS(=O)(=O)c1ccc(-c2ccccc2)cc1)C(=O)O)c1ccc2c(cnn2CCCNc2ncc[nH]2)c1 [2-(Biphenyl-4-sulfonylamino)-3-({1-[3-(1H-imidazol-2-ylamino)-propyl]-1H-indazole-5-carbonyl}-amino)-propionic acid]
19 | 7.41 | O=C(NC[C@H](NS(=O)(=O)c1cccc2ccccc12)C(=O)O)c1ccc2c(cnn2CCCNc2ncc[nH]2)c1 [3-({1-[3-(1H-Imidazol-2-ylamino)-propyl]-1H-indazole-5-carbonyl}-amino)-2-(naphthalene-1-sulfonylamino)-propionic acid]
20 | 7.13 | Cc1cc(-c2ccccc2)cc(C)c1S(=O)(=O)N[C@@H](CNC(=O)c1ccc2c(cnn2CCCNc2ncc[nH]2)c1)C(=O)O [2-(3,5-Dimethyl-biphenyl-4-sulfonylamino)-3-({1-[3-(1H-imidazol-2-ylamino)-propyl]-1H-indazole-5-carbonyl}-amino)-propionic acid]
21 | 6.59 | O=C(NC[C@H](NS(=O)(=O)c1ccc(Cl)cc1)C(=O)O)c1ccc2c(cnn2CCCNc2ncc[nH]2)c1 [2-(4-Chloro-benzenesulfonylamino)-3-({1-[3-(1H-imidazol-2-ylamino)-propyl]-1H-indazole-5-carbonyl}-amino)-propionic acid]
22 | 6.39 | COc1ccc(S(=O)(=O)N[C@@H](CNC(=O)c2ccc3c(cnn3CCCNc3ncc[nH]3)c2)C(=O)O)cc1 [3-({1-[3-(1H-Imidazol-2-ylamino)-propyl]-1H-indazole-5-carbonyl}-amino)-2-(4-methoxy-benzenesulfonylamino)-propionic acid]
23 | 7.92 | O=C(NC[C@H](NS(=O)(=O)c1c(Cl)cccc1Cl)C(=O)O)c1ccc2c(cnn2CCCNc2ncc[nH]2)c1 [2-(2,6-Dichloro-benzenesulfonylamino)-3-({1-[3-(1H-imidazol-2-ylamino)-propyl]-1H-indazole-5-carbonyl}-amino)-propionic acid]
24 | 7.47 | O=C(NC[C@H](NS(=O)(=O)c1ccccc1)C(=O)O)c1ccc2c(cnn2CCCNc2ncc[nH]2)c1 [2-Benzenesulfonylamino-3-({1-[3-(1H-imidazol-2-ylamino)-propyl]-1H-indazole-5-carbonyl}-amino)-propionic acid]
25 | 5.70 | CC(C)(C)c1ccc(S(=O)(=O)N[C@@H](CNC(=O)c2ccc3c(cnn3CCCNc3ncc[nH]3)c2)C(=O)O)cc1 [2-(4-tert-Butyl-benzenesulfonylamino)-3-({1-[3-(1H-imidazol-2-ylamino)-propyl]-1H-indazole-5-carbonyl}-amino)-propionic acid]
26 | 7.08 | Cc1ccc(S(=O)(=O)N[C@@H](CNC(=O)c2ccc3c(cnn3CCCNc3ncc[nH]3)c2)C(=O)O)cc1 [3-({1-[3-(1H-Imidazol-2-ylamino)-propyl]-1H-indazole-5-carbonyl}-amino)-2-(toluene-4-sulfonylamino)-propionic acid]
27 | 6.40 | CC(=O)Nc1ccc(S(=O)(=O)N[C@@H](CNC(=O)c2ccc3c(cnn3CCCNc3ncc[nH]3)c2)C(=O)O)cc1 [2-(4-Acetylamino-benzenesulfonylamino)-3-({1-[3-(1H-imidazol-2-ylamino)-propyl]-1H-indazole-5-carbonyl}-amino)-propionic acid]
28 | 7.09 | O=C(NC[C@H](NS(=O)(=O)c1ccc2ccccc2c1)C(=O)O)c1ccc2c(cnn2CCCNc2ncc[nH]2)c1 [3-({1-[3-(1H-Imidazol-2-ylamino)-propyl]-1H-indazole-5-carbonyl}-amino)-2-(naphthalene-2-sulfonylamino)-propionic acid]
29 | 7.13 | Cc1cccc(C)c1S(=O)(=O)N[C@@H](CNC(=O)c1ccc2c(cnn2CCCNc2ncc[nH]2)c1)C(=O)O [2-(2,6-Dimethyl-benzenesulfonylamino)-3-({1-[3-(1H-imidazol-2-ylamino)-propyl]-1H-indazole-5-carbonyl}-amino)-propionic acid]
